For series [1], the system named is RAW264.7. In words: Antiinflammatory activity in mouse RAW264.7 cells assessed as inhibition of LPS-induced NO production at 20 uM after 24 hrs by Griess method. The series is classed as functional, cell-based. In short, it runs like this:
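RAW264.7 cells co-treated with test agent (20 μM) and LPS (1 μg/mL) for 24 h. NO released to medium measured by Griess assay. Hydrocortisone sodium succinate (20 μM) positive control. Mean ± SD, n = 3; significance versus control.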
On the technique in general: Nitrite, measured by Griess reagent, commonly stands in for NO production.

Series [2] concerns RAW264.7. In words: Cytotoxicity against LPS-stimulated mouse RAW264.7 cells at 20 uM after 24 hrs by MTT assay. The series is classed as cell-based. Particulars: raw264.7, 24 h. The method, boiled down:
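RAW264.7 cells co-treated with test agent (20 μM) and LPS (1 μg/mL) for 24 h; survival read by MTT. Mean ± SD, n = 3; significance versus control group.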
For orientation: Tetrazolium dyes change colour on reduction, which living cells bring about.

For series [3], the system named is RAW264.7. In words: Inhibition of LPS-stimulated NFkappaB activation in mouse RAW264.7 cells assessed as reduction in LPS-induced IkappaB phosphorylation at 20 uM after 2 hrs by Western blot analysis. The series is classed as cell-based. In short, it runs like this: (§1)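 RAW264.7 cells co-treated 2 h with LPS (1 μg/mL) plus test agent (10, 20, 30 μM) or hydrocortisone sodium succinate (20 μM). IκB phosphorylation and degradation assessed as NF-κB pathway read-out. Mean ± SD, n = 3; significance versus LPS-stimulated group.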
A general note: A western blot detects proteins with antibodies after separation by electrophoresis.

Series [4] deals with RAW264.7. In words: Antiinflammatory activity in mouse RAW264.7 cells assessed as reduction in LPS-induced iNOS expression at 20 uM after 24 hrs by Western blot analysis. The series is classed as functional, cell-based. The method, boiled down: (§2)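 RAW264.7 cells co-treated 24 h with LPS (1 μg/mL) plus test agent (10, 20, 30 μM) or hydrocortisone sodium succinate (20 μM). COX-2 and iNOS protein levels determined. Mean ± SD of three independent experiments; significance versus LPS-stimulated group.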

For series [5], the system named is RAW264.7. In words: Antiinflammatory activity in mouse RAW264.7 cells assessed as reduction in LPS-induced COX2 protein expression at 20 uM after 24 hrs by Western blot analysis. The series is classed as functional, cell-based. In short, it runs like this:
as §2

In series [6] the test system is RAW264.7. In words: Inhibition of LPS-stimulated NFkappaB activation in mouse RAW264.7 cells assessed as reduction in LPS-induced IkappaB degradation at 20 uM after 2 hrs by Western blot analysis. The series is classed as cell-based. In short, it runs like this: as §1
For series [7], the system named is RAW264.7. In words: Inhibition of LPS-stimulated NFkappaB activation in mouse RAW264.7 cells assessed as reduction in LPS-induced IkappaB phosphorylation at 10 to 30 uM after 2 hrs by Western blot analysis. The series is classed as cell-based. The method, boiled down: as §1
Series [8] concerns RAW264.7. In words: Antiinflammatory activity in mouse RAW264.7 cells assessed as reduction in LPS-stimulated TNF alpha secretion preincubated for 2 hrs followed by LPS addition and measured after 4 hrs by ELISA. The series is classed as functional, cell-based. In short, it runs like this: (§3)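 RAW264.7 cells pretreated 2 h with test agent (10, 20, 30 μM) or hydrocortisone sodium succinate (20 μM), then LPS (1 μg/mL) for 4 h. TNF-α and IL-6 production measured. Mean ± SD, n = 3; significance versus control group.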

For series [9], the system named is RAW264.7. In words: Antiinflammatory activity in mouse RAW264.7 cells assessed as reduction in LPS-induced iNOS expression after 24 hrs by Western blot analysis. The series is classed as functional, cell-based. The method, boiled down:
as §2

Series [10] has as its system RAW264.7. In words: Antiinflammatory activity in mouse RAW264.7 cells assessed as reduction in LPS-induced COX2 protein expression after 24 hrs by Western blot analysis. The series is classed as functional, cell-based. The method, boiled down:
as §2

Series [11] deals with RAW264.7. Nature of the series: Antiinflammatory activity in LPS-induced mouse RAW264.7 cells in presence of glucocorticoid receptor antagonist RU-486. The series is classed as functional, cell-based.
The subject of series [12] is RAW264.7. In words: Inhibition of LPS-stimulated NFkappaB activation in mouse RAW264.7 cells assessed as reduction in LPS-induced IkappaB degradation at 10 to 30 uM after 2 hrs by Western blot analysis. The series is classed as cell-based. In short, it runs like this: as §1
For series [13], the system named is RAW264.7. Nature of the series: Antiinflammatory activity in mouse RAW264.7 cells assessed as reduction in LPS-induced IL-6 secretion preincubated for 2 hrs followed by LPS addition and measured after 4 hrs by ELISA. The series is classed as functional, cell-based. In short, it runs like this:
as §3

Activity calls are given as the source filed them. No cut-off for these calls is given here.

With `CC(C)(O)[C@@H]1CC[C@@](C)([C@H]2CC[C@]3(C)[C@@H]2[C@H](O)C[C@@H]2[C@@]4(C)CC[C@H](O)C(C)(C)[C@@H]4CC[C@]23C)O1`, the inhibition entry in series [1] is “inactive”. Besides, in series [2], the Activity entry is given as “Non-Toxic”.
For `CC(C)(O)[C@H]1CC[C@@](C)([C@H]2CC[C@]3(C)[C@@H]2[C@@H](N)C[C@@H]2[C@@]4(C)CC[C@H](O)C(C)(C)[C@@H]4CC[C@]23C)O1`, the Activity result in series [2] is reported as “Toxic”.
Regarding `CC(C)(O)[C@H]1CC[C@@](C)([C@H]2CC[C@]3(C)[C@@H]2[C@H](O)C[C@@H]2[C@@]4(C)CC[C@@H](N)C(C)(C)[C@@H]4CC[C@]23C)O1`, the inhibition entry in series [1] was “Active”. In series [2], the Activity entry is on record as “Non-Toxic”.
In the same order, the values of `CCCCCC(=O)O[C@H]1CC[C@]2(C)[C@H]3C[C@@H](O)[C@@H]4[C@@H]([C@]5(C)CC[C@H](C(C)(C)O)O5)CC[C@@]4(C)[C@]3(C)CC[C@H]2C1(C)C` are “Active” and “Non-Toxic”.
As to `CC(C)(O)[C@H]1CC[C@@](C)([C@H]2CC[C@]3(C)[C@@H]2C(=O)C[C@@H]2[C@@]4(C)CC[C@H](O)C(C)(C)[C@@H]4CC[C@]23C)O1`, the inhibition result in [1] was “Active”. Also, the Activity entry in [2] is given as “Non-Toxic”.
On to `CC(C)(O)[C@H]1CC[C@@](C)([C@H]2CC[C@]3(C)[C@@H]2C(=N)C[C@@H]2[C@@]4(C)CC[C@H](O)C(C)(C)[C@@H]4CC[C@]23C)O1`, for which the inhibition result in series [1] was “inactive”. Further, the Activity result in series [2] was “Non-Toxic”.
`CC(C)(O)[C@@H]1CC[C@@](C)([C@H]2CC[C@]3(C)[C@@H]2[C@H](O)C[C@@H]2[C@@]4(C)CC[C@H](N)C(C)(C)[C@@H]4CC[C@]23C)O1`: the inhibition result in series [1] is “Active”. For the same compound, the Activity result in series [2] is given as “Non-Toxic”.
As to `C[C@]12CCC(=O)C=C1CC[C@@H]1[C@@H]2[C@@H](O)C[C@@]2(C)[C@H]1CC[C@]2(O)C(=O)COC(=O)CCC(=O)O`, the inhibition result in [3] and in series [6] was “Active” each time. In addition, the outcome in series [4] and in [5] was Active.
Consider `CC(C)(O)[C@H]1CC[C@@](C)([C@H]2CC[C@]3(C)[C@@H]2[C@H](O)C[C@@H]2[C@@]4(C)CCC(=O)C(C)(C)[C@@H]4CC[C@]23C)O1`, for which, in series [1], the inhibition entry was “Active”. Further, the Activity entry in series [2] is “Non-Toxic”.
As for `CC(C)(O)[C@H]1CC[C@@](C)([C@H]2CC[C@]3(C)[C@@H]2/C(=N/O)C[C@@H]2[C@@]4(C)CC[C@H](O)C(C)(C)[C@@H]4CC[C@]23C)O1`, the inhibition entry in [1] was “inactive”. Also, in series [2], the Activity result was “Non-Toxic”.
On to `CC(C)(O)[C@H]1CC[C@@](C)([C@H]2CC[C@]3(C)[C@@H]2[C@H](O)C[C@@H]2[C@@]4(C)CC[C@H](N)C(C)(C)[C@@H]4CC[C@]23C)O1`, for which the inhibition entry in series [1] was “Active”. For the same compound, the Activity entry in series [2] is “Non-Toxic”.
For `CCCCCC(=O)O[C@H]1CC[C@]2(C)[C@H]3C[C@@H](O)[C@@H]4[C@@H]([C@]5(C)CC[C@@H](C(C)(C)O)O5)CC[C@@]4(C)[C@]3(C)CC[C@H]2C1(C)C`, in that order: “Active” and “Non-Toxic”.
Turning to `CC(C)(O)[C@H]1CC[C@@](C)([C@H]2CC[C@]3(C)[C@@H]2[C@@H](O)C[C@@H]2[C@@]4(C)CC[C@H](O)C(C)(C)[C@@H]4CC[C@]23C)O1`, the inhibition entry in [1] is “inactive”.
In the case of `CC(C)(O)[C@H]1CC[C@@](C)([C@H]2CC[C@]3(C)[C@@H]2[C@H](O)C[C@@H]2[C@@]4(C)CC[C@H](O)C(C)(C)[C@@H]4CC[C@]23C)O1`, in series [1], the inhibition result is “Active”. For the same compound, the Activity result in [2] was “Non-Toxic”.
For the compound `CC(C)(O)[C@@H]1CC[C@@](C)([C@H]2CC[C@]3(C)[C@@H]2[C@H](O)C[C@@H]2[C@@]4(C)CCC(=O)C(C)(C)[C@@H]4CC[C@]23C)O1`, in series [1], the inhibition entry is “Active”. For the same compound, the Activity result in [2] is reported as “Non-Toxic”.
For `CC(C)(O[Si](C)(C)C(C)(C)C)[C@H]1CC[C@@](C)([C@H]2CC[C@]3(C)[C@@H]2[C@H](O)C[C@@H]2[C@@]4(C)CC[C@H](O)C(C)(C)[C@@H]4CC[C@]23C)O1`, in that order: “inactive” and “Non-Toxic”.
As for `CC(C)(O)[C@H]1CC[C@@](C)([C@H]2CC[C@]3(C)[C@@H]2C(=O)C[C@@H]2[C@@]4(C)CCC(=O)C(C)(C)[C@@H]4CC[C@]23C)O1`, the Activity result in series [2] is reported as “Non-Toxic”.
Take `CC(C)(O)[C@H]1CC[C@@](C)([C@H]2CC[C@]3(C)[C@@H]2[C@H](O)C[C@@H]2[C@@]4(C)CC/C(=N\O)C(C)(C)[C@@H]4CC[C@]23C)O1`: the inhibition result in series [1], in [7] and in series [12] was “Active” throughout. In addition, the Activity entry in series [8] was “Dose-dependent effect”; in [9] it was “Dose-dependent effect”; in series [2], “Non-Toxic”; in series [10], “Dose-dependent effect”; in series [13], “Dose-dependent effect”. Further, the outcome in series [11] was Active.
As for `CC(C)(O)[C@@H]1CC[C@@](C)([C@H]2CC[C@]3(C)[C@@H]2[C@H](O)C[C@@H]2[C@@]4(C)CC/C(=N\O)C(C)(C)[C@@H]4CC[C@]23C)O1`, the inhibition entry in [1] is “Active”. The Activity result in series [2] is on record as “Non-Toxic”.

The values above are taken from ChEMBL document CHEMBL4602707, “Synthesis and Structure-Activity Relationship of Pyxinol Derivatives as Novel Anti-Inflammatory Agents” (ACS Med Chem Lett, 2020).
